Experimental data reported in ChEMBL document CHEMBL1125137, “Synthesis and structure-activity relationships of N,N'-di-o-tolylguanidine analogues, high-affinity ligands for the haloperidol-sensitive sigma receptor” (J Med Chem, 1990).

Assays:
[1] = biological target: Glutamate [NMDA] receptor; assay: (§1) In vitro inhibitory activity against [3H](+)-MK-801 binding to PCP receptor in guinea pig brain membrane homogenates; format: cell membranes, Cavia porcellus
Summary of the method: (§2)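 [3H](+)-MK-801 (97 Ci/mmol) at 1 nM final with guinea pig brain membranes at 150 μg protein/mL. Assay and filtration buffer was 5 mM Tris-HCl pH 7.4. Incubation 4 h at 25 °C. Nonspecific binding measured with 10 μM TCP or MK-801. Bound ligand collected by glass-fiber filtration and counted by scintillation. IC50 taken from displacement curves.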

[2] = biological target: Glutamate [NMDA] receptor; assay: In vitro inhibitory activity against [3H]-TCP binding to PCP receptor in guinea pig brain membrane homogenates; format: cell membranes, Cavia porcellus
Summary of the method: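 Displacement of 1.8 nM [3H]TCP (100 Ci/mmol) from guinea pig brain membranes (800 μg protein/mL, 50 mM Tris-HCl pH 7.4). Incubation 45 min at room temperature. Nonspecific binding defined by 10 μM PCP. Vacuum filtration on glass-fiber filters, two washes, scintillation counting. IC50 interpolated from semilog displacement curves.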

[3] = biological target: Glutamate [NMDA] receptor; assay: as §1; format: cell membranes, Cavia porcellus; summary of the method: as §2; remark: listed apart in the source
[4] = biological target: sigma receptor (guinea pig); assay: In vitro inhibitory activity against [3H]- (+)-3-PPP binding to sigma receptor in guinea pig brain membrane homogenates

How did the IC50 [1] turn out when `CC(C)c1ccccc1N=C(N)Nc1ccccc1C(C)C` was run?
The IC50 was 0.275 µM.

`Cc1cccc(NC(=N)Nc2cccc(C)c2)c1` was tested. Which IC50 [2] did it give?
Its IC50 is 0.37 µM.

And the IC50 [1]?
Its IC50 is 0.33 µM.

`N=C(Nc1ccccc1I)NC1CC2CCC1C2` (stereo not drawn) was tested. Which IC50 [3] did it give?
The IC50 was greater than 10 µM.

What about the IC50 [1] of the same compound?
The IC50 was greater than 10 µM.

How did the IC50 [2] turn out when `CCc1ccccc1N=C(N)Nc1ccccc1CC` was run?
The IC50 was 0.358 µM.

And the IC50 [1]?
The IC50 was 0.82 µM.

How did the IC50 [1] turn out when `NC1=Nc2ccccc2-c2ccccc2N1` was run?
Its IC50 is greater than 10 µM.

Which IC50 [3] does the source give for `NC1=Nc2cccc3cccc(c23)N1` here?
The IC50 was greater than 10 µM.

For `Cc1cccc(C)c1N=C(N)Nc1c(C)cccc1C`, which IC50 [2] is on record?
The IC50 was 32 µM.

For `Cc1cc([N+](=O)[O-])ccc1NC(N)=Nc1cccc(O)c1`, which IC50 [2] is on record?
Its IC50 is 37 µM.

Which IC50 [2] does the source give for `NC(=Nc1ccccc1I)Nc1ccccc1I` here?
The IC50 was 0.21 µM.

And the IC50 [1]?
Its IC50 is 0.24 µM.

`NC1=Nc2ccccc2CN1c1ccccc1` was tested. Which IC50 [2] did it give?
The IC50 was greater than 10 µM.

How did the IC50 [1] turn out when `NC(=Nc1ccccc1-c1ccccc1)NC12CC3CC(CC(C3)C1)C2` was run?
Its IC50 is greater than 10 µM.

With `Cc1ccccc1/N=C(/N)Nc1cccc(O)c1` as the compound, how does the IC50 [2] read?
The IC50 was 2.5 µM.

Which IC50 [1] does the source give for `N=C(Nc1ccccc1/C=C/c1ccccc1)NC12CC3CC(CC(C3)C1)C2` here?
The IC50 was 3.5 µM.

For `N=C(NCc1ccccc1)NCc1ccccc1`, which IC50 [2] is on record?
Its IC50 is 6.8 µM.

With `Cc1ccccc1/N=C(\N)NC12CC3CC(C)(CC(C)(C3)C1)C2` as the compound, how does the IC50 [1] read?
The IC50 was 2 µM.

For `Cc1cc([N+](=O)[O-])ccc1NC(=N)Nc1ccc([N+](=O)[O-])cc1C`, which IC50 [2] is on record?
Its IC50 is 4.3 µM.

How did the IC50 [1] turn out when `CCCCCCCCN=C(NC1CCCCC1)NC1CCCCC1` was run?
The IC50 was greater than 10 µM.

With `CN=C(NC1CCCCC1)NC1CCCCC1` as the compound, how does the IC50 [3] read?
Its IC50 is greater than 10 µM.

And the IC50 [2]?
Its IC50 is greater than 10 µM.

Which IC50 [2] does the source give for `NC1=NCCN1c1ccccc1` here?
The IC50 was greater than 10 µM.

Which IC50 [1] does the source give for `N=C(Nc1ccccc1CCc1ccccc1)NC12CC3CC(CC(C3)C1)C2` here?
Its IC50 is greater than 10 µM.

For `Cc1ccccc1/N=C(/N)Nc1ccc(N)cc1C`, which IC50 [2] is on record?
The IC50 was 4.35 µM.

How did the IC50 [2] turn out when `N=C(NC1CCCCC1)NC12CC3CC(CC(C3)C1)C2` was run?
Its IC50 is greater than 10 µM.

With `N=C(Nc1ccccc1/C=C/c1ccccc1)NC1C2CC3CC(C2)CC1C3` (stereo not drawn) as the compound, how does the IC50 [1] read?
The IC50 was greater than 10 µM.

With `N=C(NC1C2CC3CC(C2)CC1C3)NC1C2CC3CC(C2)CC1C3` (stereo not drawn) as the compound, how does the IC50 [2] read?
The IC50 was greater than 10 µM.

How did the IC50 [1] turn out when `Cc1ccccc1N/C(N)=N/C1CC[C@@]2(C)C(=CCC3C2CC[C@@]2(C)C3CC[C@@H]2C(C)CCCC(C)C)C1` (stereo partly drawn) was run?
The IC50 was greater than 10 µM.

Which IC50 [1] does the source give for `N=C(NC1C[C@H]1c1ccccc1)NC12CC3CC(CC(C3)C1)C2` (stereo partly drawn) here?
The IC50 was greater than 10 µM.

For `N=C(NC1CC2CCC1C2)NC1CC2CCC1C2` (stereo not drawn) [listing 1 of 2 here], which IC50 [1] is on record?
Its IC50 is greater than 10 µM.

For `CNC(=N)NC`, which IC50 [2] is on record?
The IC50 was greater than 10 µM.

How did the IC50 [1] turn out when `CC12CC3CC(C)(C1)CC(/N=C(\N)Nc1ccccc1I)(C3)C2` was run?
The IC50 was 4 µM.

How did the IC50 [1] turn out when `N=C(Nc1ccccc1I)NC1C2CC3CC(C2)CC1C3` (stereo not drawn) was run?
Its IC50 is greater than 10 µM.

`N=C(NC12CC3CC(CC(C3)C1)C2)NC12CC3CC(CC(C3)C1)C2` was tested. Which IC50 [2] did it give?
The IC50 was greater than 10 µM.

With `CC(=O)[C@H]1CCC2C3CC=C4CC(/N=C(\N)Nc5ccccc5C)CC[C@]4(C)C3CC[C@@]21C` (stereo partly drawn) as the compound, how does the IC50 [1] read?
Its IC50 is greater than 10 µM.

Which IC50 [1] does the source give for `CC1(C)C2CCC1(C)C(/N=C(\N)Nc1ccccc1I)C2` (stereo not drawn) here?
The IC50 was greater than 10 µM.

How did the IC50 [1] turn out when `NC(=Nc1ccccc1I)NC12CC3CC(CC(C3)C1)C2` was run?
The IC50 was greater than 10 µM.

For `N=C(NC1CC2CCC1C2)NC1CC2CCC1C2` (stereo not drawn) [listing 2 of 2 here], which IC50 [1] is on record?
Its IC50 is 5 µM.

Which IC50 [1] does the source give for `CC(C)(C)/N=C(\N)Nc1ccccc1I` here?
Its IC50 is greater than 9.6 µM.

With `N=C(Nc1ccccc1/C=C/c1c(F)c(F)c(F)c(F)c1F)NC12CC3CC(CC(C3)C1)C2` as the compound, how does the IC50 [1] read?
Its IC50 is greater than 10 µM.

Which IC50 [1] does the source give for `CC12CC3CC(C)(C1)CC(/N=C(\N)Nc1ccccc1/C=C/c1ccccc1)(C3)C2` here?
The IC50 was greater than 10 µM.

For `N=C(Nc1ccccc1)Nc1ccccc1`, which IC50 [2] is on record?
Its IC50 is 3.45 µM.

`CCc1ccc(NC(=N)Nc2ccc(CC)cc2)cc1` was tested. Which IC50 [1] did it give?
The IC50 was 10.3 µM.

`Cc1cc(N)ccc1N=C(N)Nc1cccc(O)c1` was tested. Which IC50 [1] did it give?
Its IC50 is greater than 10 µM.

How did the IC50 [1] turn out when `CC(C)(C)c1ccccc1N=C(N)Nc1ccccc1C(C)(C)C` was run?
Its IC50 is 38.3 µM.

`N/C(=N\c1ccccc1[N+](=O)[O-])NC12CC3CC(CC(C3)C1)C2` was tested. Which IC50 [1] did it give?
Its IC50 is greater than 10 µM.

Which IC50 [2] does the source give for `Cc1ccccc1N=C(N)Nc1ccccc1N` here?
The IC50 was 12 µM.

For `Cc1ccccc1/N=C(/N)Nc1c(C)cccc1C`, which IC50 [2] is on record?
The IC50 was 1.9 µM.

What does the source list for `CCc1cccc(NC(=N)Nc2cccc(CC)c2)c1`?
IC50 [2]: 0.082 µM; IC50 [1]: 0.168 µM

How did the IC50 [1] turn out when `N=C(Nc1ccccc1I)Nc1ccccc1/C=C/c1ccccc1` was run?
The IC50 was greater than 10 µM.

`ONC(=NC1CCCCC1)NC1CCCCC1` was tested. Which IC50 [2] did it give?
Its IC50 is greater than 10 µM.

What does the source list for `Cc1ccccc1N=C(N)NC1CCCCC1`?
IC50 [2]: > 10 µM; IC50 [1]: 10 µM

How did the IC50 [2] turn out when `Cc1cc(N)ccc1NC(=N)Nc1ccc(N)cc1C` was run?
The IC50 was greater than 100 µM.

With `Cc1ccccc1N=C(N)Nc1ccccc1I` as the compound, how does the IC50 [2] read?
Its IC50 is 2.05 µM.

For `Cc1cc(Br)ccc1N=C(N)Nc1ccc(Br)cc1C`, which IC50 [2] is on record?
The IC50 was greater than 10 µM.

For `CCCc1cccc(NC(=N)Nc2cccc(CCC)c2)c1`, which IC50 [1] is on record?
Its IC50 is 2.11 µM.

With `N=C(Nc1cccc2ccccc12)Nc1cccc2ccccc12` as the compound, how does the IC50 [1] read?
Its IC50 is 0.134 µM.

With `N=C(N)N(c1ccccc1)c1ccccc1` as the compound, how does the IC50 [4] read?
The IC50 was greater than 100 µM.

`Cc1ccccc1NC(N)=NC1CC2CCC1(C)C2(C)C` (stereo not drawn) was tested. Which IC50 [1] did it give?
The IC50 was 5 µM.

For `CCCCNC(=N)NCCCC`, which IC50 [2] is on record?
Its IC50 is 49 µM.

With `NC(=Nc1ccc(Br)cc1)Nc1ccc(Br)cc1` as the compound, how does the IC50 [2] read?
Its IC50 is 34 µM.

For `Cc1ccccc1/N=C(\N)NC1C2CC3CC(C2)CC1C3` (stereo not drawn), which IC50 [1] is on record?
Its IC50 is greater than 10 µM.

`N=C(Nc1ccccc1C(F)(F)F)Nc1ccccc1C(F)(F)F` was tested. Which IC50 [2] did it give?
The IC50 was 4.15 µM.

Which IC50 [1] does the source give for `NC(=Nc1ccccc1-c1ccccc1)Nc1ccccc1-c1ccccc1` here?
Its IC50 is greater than 10 µM.

For `Cc1ccc(N=C(N)Nc2ccc(C)cc2)cc1`, which IC50 [2] is on record?
Its IC50 is 31 µM.

What about the IC50 [1] of the same compound?
Its IC50 is 13.3 µM.

With `CC(C)c1ccc(NC(=N)Nc2ccc(C(C)C)cc2)cc1` as the compound, how does the IC50 [1] read?
The IC50 was 26.8 µM.

With `Cc1ccccc1NC(N)=Nc1ccccc1[N+](=O)[O-]` as the compound, how does the IC50 [2] read?
The IC50 was 2.1 µM.

For `Cc1ccccc1NC(N)=NC1CC2CCC1C2` (stereo not drawn), which IC50 [3] is on record?
Its IC50 is greater than 10 µM.

And the IC50 [1]?
Its IC50 is greater than 10 µM.

Which IC50 [2] does the source give for `Cc1ccccc1/N=C(/N)Nc1ccc([N+](=O)[O-])cc1C` here?
Its IC50 is 5.7 µM.

For `Cc1ccccc1/N=C(\N)NC12CC3CC(CC(C3)C1)C2`, which IC50 [2] is on record?
The IC50 was 32 µM.

With `NC(=NC1CCCCC1)NC1CCCCC1` as the compound, how does the IC50 [2] read?
The IC50 was greater than 10 µM.

For `CC(C)c1cccc(NC(=N)Nc2cccc(C(C)C)c2)c1`, which IC50 [1] is on record?
The IC50 was 0.498 µM.

How did the IC50 [1] turn out when `N=C1N(c2ccccc2)CCN1c1ccccc1` was run?
Its IC50 is greater than 10 µM.

How did the IC50 [1] turn out when `NC(=Nc1ccccc1-c1ccccc1)Nc1cccc2ccccc12` was run?
Its IC50 is greater than 10 µM.

With `Cc1ccccc1/N=C(/N)Nc1ccccc1/C=C/c1ccccc1` as the compound, how does the IC50 [1] read?
Its IC50 is greater than 10 µM.

How did the IC50 [2] turn out when `Cc1ccccc1NC(=N)Nc1ccccc1C` [DITOLYLGUANIDINE] was run?
Its IC50 is 7.8 µM.

What about the IC50 [1] of the same compound?
The IC50 was 10.7 µM.
